PubChem BioAssay
Activity calls are given as the source filed them.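 How the source made its calls, unless noted: active means Her2 level under about 52% in both replicate screens, with viability over 70% of control (limit read from the data); inconclusive means Her2 under the limit in one screen only, or viability under 70%; inactive means Her2 level above the set limit.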

Key:
[1] = reducers of endogenous Her2 protein level, primary screen, SKBR3 breast tumor cells, AlphaScreen, ATP viability (AID 461); details: 18-24 h, measured here: SKBR3 viability, ATP luminescence, at 10 µM;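 on Her2 level: lower value means less Her2 protein in the cells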;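 on viability: percent of carrier control wells set as 100% viability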
[2] = biological target: Receptor tyrosine-protein kinase erbB-2 (Homo sapiens) (UniProt P04626); assay: as above; details: 18-24 h, at 10 µM, stronger effect = lower value
Receptor tyrosine-protein kinase erbB-2 (Homo sapiens), sequence (P04626 whole entry, looked up): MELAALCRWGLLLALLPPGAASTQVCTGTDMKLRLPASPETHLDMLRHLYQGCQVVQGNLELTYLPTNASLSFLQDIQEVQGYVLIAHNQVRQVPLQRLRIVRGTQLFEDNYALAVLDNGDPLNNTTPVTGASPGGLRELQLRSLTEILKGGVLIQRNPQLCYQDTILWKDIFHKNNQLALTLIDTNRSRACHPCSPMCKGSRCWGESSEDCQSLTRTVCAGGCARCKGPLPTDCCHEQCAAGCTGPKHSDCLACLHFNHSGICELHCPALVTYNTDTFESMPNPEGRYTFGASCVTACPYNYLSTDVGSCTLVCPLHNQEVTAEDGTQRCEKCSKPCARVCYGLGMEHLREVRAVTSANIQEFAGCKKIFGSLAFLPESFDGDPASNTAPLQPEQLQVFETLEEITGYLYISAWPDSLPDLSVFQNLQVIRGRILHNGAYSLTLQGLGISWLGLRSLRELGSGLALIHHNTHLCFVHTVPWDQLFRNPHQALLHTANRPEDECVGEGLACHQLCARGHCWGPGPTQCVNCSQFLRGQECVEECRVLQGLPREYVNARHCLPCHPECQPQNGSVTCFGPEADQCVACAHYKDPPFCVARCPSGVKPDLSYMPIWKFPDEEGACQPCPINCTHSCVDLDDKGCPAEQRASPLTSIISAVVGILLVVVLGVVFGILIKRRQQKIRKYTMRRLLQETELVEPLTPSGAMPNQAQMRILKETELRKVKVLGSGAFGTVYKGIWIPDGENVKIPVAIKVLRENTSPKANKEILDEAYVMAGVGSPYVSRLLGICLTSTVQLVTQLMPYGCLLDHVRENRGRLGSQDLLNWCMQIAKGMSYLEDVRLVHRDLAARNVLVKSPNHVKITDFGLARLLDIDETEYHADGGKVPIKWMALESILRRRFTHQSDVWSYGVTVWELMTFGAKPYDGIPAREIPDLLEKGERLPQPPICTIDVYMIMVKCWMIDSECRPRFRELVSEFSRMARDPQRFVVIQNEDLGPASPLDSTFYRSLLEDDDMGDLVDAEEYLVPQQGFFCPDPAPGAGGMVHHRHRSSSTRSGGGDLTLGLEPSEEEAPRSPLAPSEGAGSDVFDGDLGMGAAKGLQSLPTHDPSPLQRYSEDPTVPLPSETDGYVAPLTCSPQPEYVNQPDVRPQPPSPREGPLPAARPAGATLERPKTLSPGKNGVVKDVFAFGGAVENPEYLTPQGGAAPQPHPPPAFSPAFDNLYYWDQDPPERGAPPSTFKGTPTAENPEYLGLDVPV

[3] = SK-BR-3 cell growth inhibitors, pilot screen, 24 h, human (AID 572;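 active means viability at or below 10% of carrier control in both of two separate runs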;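 further: compound exposure lasted between 18 and 24 h rather than exactly 24 h; 100% = carrier-treated control wells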); details: SK-BR-3 viability, CellTiter-Glo luminescence, at 10 µM, stronger effect = lower value
[4] = HUVEC growth inhibition – cell-based, human, primary screen (AID 575;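 active means viability at or below 30% in both replicate assays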;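 further: 100% = median of untreated cell wells with 0.1% DMSO on each plate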); details: HUVEC proliferation, CellTiter-Glo luminescence, 72 h; at 10 µM; stronger effect = lower value
Method in brief: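 Timing: 72 h treatment at 37 °C; material: HUVEC primary cells; technique: CellTiter-Glo luminescence measuring cellular ATP; controls: vehicle and MePR control wells; measure: percent of median DMSO-control luminescence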

[5] = growth inhibitors of H69AR lung tumor, primary screen, human, duplicate replicates (AID 580;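 active means viability at or under a set limit in both replicates, limit being median viability minus 3 SD, cut at about 48% in these data, passing the limit was not always enough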;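 further: 100% = mean luminescence of untreated wells and 0% = no signal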); details: H69AR lung tumor cells viability, ATP luminescence, 72 h; at 10 µM; stronger effect = lower value
[6] = 384-well plate pilot, post-Golgi transport modulator project, inhibition of yeast transport mutant growth (AID 636; in the data active means inhibition above about 31%); details: absorbance 615 nm, about 18 h, stronger effect = higher value
[7] = growth suppression of yeast trafficking mutant, preliminary HTS, modulators of trafficking downstream of Golgi apparatus project, 1536-format plate, OD 615 nm (AID 637; in the data active means inhibition above about 30%); details: yeast transport mutant growth, absorbance 615 nm, 18 h; stronger effect = higher value
[8] = reversal of MRP1-mediated doxorubicin resistance, pilot screen, H69AR cells, doxorubicin co-treatment (AID 601;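 active means viability loss from added drug above about 55%, and viability with drug at most 40%, in both replicates, limit read from the data, passing the limit was not always enough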); details: CellTiter-Glo, 72 h, at 10 µM; for differential viability (reversal): stronger effect = higher value
[9] = H69AR cells + 2 uM doxorubicin, measured here: viability with 2 uM doxorubicin, stronger effect = lower value
[10] = H69AR cells, compound alone cytotoxicity

| Compound | viability [1] [%] | Her2 level [2] | viability [3] | viability [4] | viability [5] | inhibition [6] | inhibition [7] | differential viability (reversal) ([8]; H69AR cells + 2 uM doxorubicin) | viability [8, 9] [%] | viability [8, 10] [%] |
| --- | --- | --- | --- | --- | --- | --- | --- | --- | --- | --- |
| Cc1ccc(-n2ncc3c(N4CCN(c5ccccc5)CC4)ncnc32)c(C)c1 | 93 | 79% (inactive) | 93% (inactive) | 57.9% (inactive) | 80.3% (inactive) | -2.93% (inactive) | 1.94% (inactive) |  |  |  |
| Cc1ccc2cc(CN(CCN3CCCC3)C(=O)Nc3ccc(F)cc3)c(=O)[nH]c2c1C | 94.5 | 81% (inactive) | 94.5% (inactive) | 38.8% (inactive) |  | 0.52% (inactive) | -0.79% (inactive) | -12.2% (inactive) | 25.6 | 13.5 |
| CC(C)(C)n1nnnc1C(c1ccccc1)N1CCc2ccccc2C1 (stereo unspecified) | 107 | 82% (inactive) | 107% (inactive) | 42% (inactive) |  | -7.26% (inactive) | -2.7% (inactive) | 5.93% (inactive) | 43.4 | 49.3 |
| COc1cccc(C(=O)Nc2c(C(N)=O)oc3ccccc23)c1 | 86.5 | 69% (inactive) | 86.5% (inactive) | 65.9% (inactive) |  | -5.33% (inactive) | 3% (inactive) | -13.6% (inactive) | 62.4 | 48.7 |
| CCCc1cc(-c2n[nH]c(C)c2-c2ccc(C(=O)OCC)o2)c(O)cc1O | 78 | 72% (inactive) | 78% (inactive) | 39.4% (inactive) |  | -4.74% (inactive) | 1.45% (inactive) | -10.2% (inactive) | 38.2 | 28 |
| COc1ccc(Br)cc1C1N2CC3(C)CN1CC(C)(C2)C3=O (stereo unspecified) | 114 | 89.5% (inactive) | 114% (inactive) | 97.1% (inactive) |  | -5.97% (inactive) | -3.61% (inactive) | -33% (inactive) | 87.3 | 54.3 |
| Cc1cccc(N2CCN(C(=O)c3ccc(NS(=O)(=O)c4c(C)noc4C)cc3)CC2)c1C | 98 | 106% (inactive) | 98% (inactive) | 68.2% (inactive) |  | -3.68% (inactive) | 2% (inactive) | 13.6% (inactive) | 46.2 | 59.8 |
